Experimental findings from ChEMBL document CHEMBL6127097, “Structure-Guided Discovery of cis-Hexahydro-pyrido-oxazinones as Reversible, Drug-like Monoacylglycerol Lipase Inhibitors” (J Med Chem, 2024) are described below.

Series [1] deals with Mus musculus. The series is described as follows: Antiinflammatory activity in LPS-induced CD-1 mouse neuroinflammation model assessed as decrease in peripheral tissue IL-1beta mRNA expression at 30 mg/kg, ip measured after 6 hrs by qRT-PCR analysis. In kind it is functional, organism-based. Summed up: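 CD-1 mice were dosed with NaCl + vehicle, LPS (5 mg/kg) + vehicle, or LPS + inhibitor at 30 mg/kg i.p. (vehicle NaCl/DMSO/Tween 80, 80/10/10). They were sacrificed 6 h post-compound. LCN2 and IL1b mRNA in peripheral tissue were measured by droplet digital qRT-PCR.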

The species named for series [2] is Mus musculus. The series is described as follows: Inhibition of DAGL in mouse brain lysates at 10 uM by ABPP assay. It counts as subcellular. Summed up: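 Gel-based activity-based protein profiling of hydrolases, with the inhibitor at 10 µM.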
Series [3] deals with T1, Monoglyceride lipase (Mus musculus) (UniProt O35678).
T1 sequence (whole entry): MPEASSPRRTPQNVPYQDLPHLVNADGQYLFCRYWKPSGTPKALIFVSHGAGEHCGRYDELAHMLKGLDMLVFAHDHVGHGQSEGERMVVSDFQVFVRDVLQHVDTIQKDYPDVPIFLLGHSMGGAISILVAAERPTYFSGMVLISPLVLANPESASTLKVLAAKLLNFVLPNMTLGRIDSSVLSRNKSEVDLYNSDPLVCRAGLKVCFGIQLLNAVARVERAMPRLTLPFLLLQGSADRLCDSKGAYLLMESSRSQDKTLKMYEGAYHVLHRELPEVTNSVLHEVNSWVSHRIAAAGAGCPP
In words: In vivo receptor occupancy at MAGL receptor in mouse at 30 mg/kg, ip measured after 4 hrs. In kind it is functional, organism-based.

The nature of series [4]: Half-life in Wistar rat at 10 mg/kg, ip […] by LC-MS/MS analysis. It counts as ADME, organism-based. The note with it: in vivo. Summed up: (§1)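 Male Wistar rats, single dose. i.v. in NMP/0.9% NaCl 30:70; p.o. and i.p. in NMP/HPMC/diisooctyl sulfosuccinate 10:90; 3 per i.v./p.o. group, 6 i.p. K2EDTA plasma sampled 0.083–7 h, plus 24 h for i.v./p.o.; brain and CSF at 1, 2, 7 h (i.p. only). LC-MS/MS, noncompartmental analysis.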

A short description of series [5]: Oral bioavailability in Wistar rat at 5 mg/kg measured upto 24 hrs by LC-MS/MS analysis. It counts as ADME, organism-based. The note with it: in vivo. Summed up:
as §1

The nature of series [6]: Clearance in human microsomes. It counts as ADME, Microsome.
Series [7] is described as follows: Genotoxicity in Salmonella typhimurium by Ames test. In kind it is toxicity. The note with it: salmonella enterica subsp. enterica serovar typhimurium.
A short description of series [8]: Drug concentration in mouse CSF at 30 mg/kg, ip measured after 24 hrs. In kind it is ADME, organism-based, Cerebrospinal fluid. The note with it: read-out: Ct.
Series [9] can be described thus: Free fraction in human plasma incubated for 5 hrs by equilibrium dialysis based LC-MS/MS analysis. It counts as ADME, cell-free. Summed up: (§2)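 Equilibrium dialysis across a 12–14 kDa cutoff membrane in a Teflon 96-well device. Pooled frozen plasma is adjusted to pH 7.4 and spiked at 1000 nM initial total, against Soerensen buffer pH 7.4. Incubation is 5 h at 37 °C, 5% CO2, with diazepam control in each well. %fu = 100 × buffer/matrix concentration after dialysis; recovery accepted at 80–120%.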

A short description of series [10]: Effective permeability of compound at pH 7.4 at 20 uM incubated for 18 hrs by LCMS analysis. In kind it is ADME. The note with it: not told, read-out: Peff. Summed up: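 PAMPA passive permeability. Donor holds 20 µM sample in 50 mM phosphate-buffered saline pH 7.4, at most 5% DMSO, in triplicate. The lipid/oil/lipid trilayer-impregnated hydrophobic filter sandwich is left unshaken 18 h at 21 °C. Reference, donor and acceptor solutions are analysed by LCMS to give P_eff.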

Series [11] deals with T2, Monoglyceride lipase (Rattus norvegicus, UniProt Q8R431).
T2 sequence (Q8R431 whole entry): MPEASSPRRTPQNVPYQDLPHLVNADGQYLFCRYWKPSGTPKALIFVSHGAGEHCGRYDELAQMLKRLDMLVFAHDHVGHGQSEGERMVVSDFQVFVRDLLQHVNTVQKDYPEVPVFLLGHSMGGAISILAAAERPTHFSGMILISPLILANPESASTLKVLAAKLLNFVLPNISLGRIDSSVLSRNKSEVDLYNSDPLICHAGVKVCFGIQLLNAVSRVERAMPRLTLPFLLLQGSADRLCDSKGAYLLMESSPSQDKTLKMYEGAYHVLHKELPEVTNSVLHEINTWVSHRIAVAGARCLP
In words: Binding affinity to rat MAGL assessed as equilibrium dissociation constant by SPR analysis. Summed up: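 Human or rat MAGL was immobilized by amine coupling without ethanolamine quenching. Runs were done at 18 °C in 10 mM HEPES, 150 mM NaCl, 0.05% P20, 50 µM EDTA, pH 7.4, with 1% DMSO. Single-cycle kinetics used five concentrations, top 1 µM in 2-fold steps, at 30 µL/min, giving kon, koff and Kd.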

The nature of series [12]: Plasma protein binding in mouse assessed as fraction unbound by equilibrium dialysis based LC-MS/MS method. In kind it is ADME, cell-free. Summed up:
as §2

A short description of series [13]: AUClast in Wistar rat at 5 mg/kg, po measured upto 24 hrs by LC-MS/MS analysis. It counts as ADME, organism-based. The following applies: in vivo. Summed up: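 Male Wistar rats (N = 3 per group) received a single dose. The i.v. dose was 1 mg/kg in NMP/0.9% NaCl 30:70. The p.o. dose was 5 mg/kg in NMP/HPMC/diisooctyl sulfosuccinate 10:90. Blood was taken into K2EDTA from 0.083 (i.v.) or 0.25 h to 24 h. Plasma was assayed by LC-MS/MS and analysed non-compartmentally.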

The subject of series [14] is mouse P-gp. The series is described as follows: Apparent permeability across apical to basolateral side in pig LLC-PK1 cells expressing mouse P-gp. In kind it is ADME, cell-based, Sus scrofa. Summed up: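 LLC-PK1 porcine kidney cells transfected with human or mouse P-gp were grown as polarized monolayers on filter membranes. Compound was dosed to the apical side and receiver appearance followed over 3 h at 37 °C. A→B Papp was measured with the P-gp inhibitor zosuquidar present at 1 µM.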

Series [15] in a line: Half-life in Wistar rat at 1 mg/kg, iv measured upto 24 hrs by LC-MS/MS analysis. In kind it is ADME, organism-based. The note with it: in vivo. Summed up:
as §1

A short description of series [16]: Average drug concentration in mouse plasma at 30 mg/kg, ip measured after 2 hrs. In kind it is ADME, organism-based. The note with it: read-out: Cave. Summed up: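 In a time course, mice were injected i.p. with 30 mg/kg in NaCl/DMSO/Tween 80 (80/10/10). Average plasma levels were determined at the stated time points over 24 h.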
The nature of series [17]: Drug concentration in mouse CSF at 3 mg/kg, ip measured after 4 hrs. The note with it: read-out: Ct. It counts as ADME, organism-based, Cerebrospinal fluid.
Series [18] can be described thus: Aqueous solubility of compound in phosphate buffer at pH 6.5 by HPLC or MS/MS analysis. It counts as physicochemical. The note with it: buffer. Summed up:
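Lyophilization solubility assay (LYSA) starting from a 10 mM DMSO stock. DMSO was removed by centrifugal vacuum evaporation, then 0.05 M phosphate buffer pH 6.5 was added and samples sonicated. Filtrates were analysed by MS/MS and/or HPLC against a 4- to 7-point calibration curve.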

Values after ≈ are worked out from the molar mass of the structure shown. Active and inactive are the calls of the source.

Turning to `O=C1CO[C@H]2CCN(C(=O)N3CCC(Cc4ccc(C(F)(F)F)cc4)CC3)C[C@H]2N1` [listing 1 of 2 here], in series [1], the result was inactive. For the same compound, in [2], the inhibition result was “inactive”. This compound registered an Activity in series [3] of 93%.

As to `O=C1CO[C@H]2CCN(C(=O)N3CCC(Cc4ccc(C(F)(F)F)cc4)CC3)C[C@H]2N1` [listing 2 of 2 here], the half-life in [4] is 2.7 h; in series [15], 5.1 h. Besides, the bioavailability in series [5] turned out to be 115%. The compound also gave an intrinsic clearance (microsomal CLint) in [6] of less than 10 µL/min/mg. For the same compound, the Activity result in series [7] is “Non-Toxic”. In addition, in series [8], the concentration at 24 h is 2 nM. In series [9], this compound registered an unbound share (fraction unbound) at 5 h of 0.043. In addition, the Papp at 18 h, 20 µM in series [10] came out at 12.8 ×10⁻⁶ cm/s. Moreover, the equilibrium dissociation constant (Kd) in series [11] is 64 nM. Also, the free fraction (fraction unbound) in series [12] was 0.047. The compound also gave an AUC(0-t) at 24 h in series [13] of 19100 ng·h/mL. For the same compound, in series [14], the apparent permeability from apical to basolateral (Papp A→B) was found to be 24.4 ×10⁻⁶ cm/s. The concentration at 2 h in [16] is 42000 nM. Also, in series [17], the concentration at 4 h is 31.2 nM. The compound further came in with a solubility in series [18] of 231 µg/mL (≈ 543 µM).
